“And” between values parts separate entries of the source, which are not always exact repeats. Identical values can stand only once. Like-named read-outs stand apart in the source and are kept apart here. Marks after values point to notes of the source that are not given here.
Assays:
hOAT [1] = target: T1, hOAT (Homo sapiens, UniProt P04181); test: Time-dependent inactivation kinetics of hOAT; type: biochemical
T1 sequence (P04181 26-439): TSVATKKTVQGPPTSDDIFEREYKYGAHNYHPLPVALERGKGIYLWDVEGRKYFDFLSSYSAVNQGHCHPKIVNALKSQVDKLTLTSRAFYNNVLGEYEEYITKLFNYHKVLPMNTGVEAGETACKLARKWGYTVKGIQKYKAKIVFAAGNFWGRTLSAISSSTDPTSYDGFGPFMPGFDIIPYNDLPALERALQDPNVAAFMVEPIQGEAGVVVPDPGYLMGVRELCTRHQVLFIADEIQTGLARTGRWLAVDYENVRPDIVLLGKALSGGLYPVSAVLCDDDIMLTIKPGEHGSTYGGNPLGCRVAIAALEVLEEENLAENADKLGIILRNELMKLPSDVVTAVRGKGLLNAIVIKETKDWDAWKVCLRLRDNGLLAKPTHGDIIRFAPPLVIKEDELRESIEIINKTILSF

[2] = test system: aspartate aminotransferase (Asp-AT); conditions: up to 4 mM; cited from earlier work
hOAT [3] = target: T1, hOAT; conditions: cited from earlier work
hOAT [4] = target: T1, hOAT; conditions: cited from earlier work; remark: listed apart in the source
[5] = test system: alanine aminotransferase (Ala-AT); conditions: up to 4 mM; cited from earlier work
GABA-AT [6] = target: T2, GABA-AT (Sus scrofa, UniProt P80147); test: Reversible inhibition of GABA-AT; type: biochemical; conditions: Ki = IC50/(1+[S]/Km)
GABA-AT [7] = target: T2, GABA-AT; conditions: cited from earlier work
[8] = test system: human-derived HCC mouse model; conditions: 0.1 and 1.0 mg/kg; po; cited from earlier work
hOAT [9] = target: T1, hOAT; conditions: cited from earlier work; remark: listed apart in the source
hOAT [10] = target: T1, hOAT; test: Partition ratio determination with hOAT; type: biochemical; conditions: in the presence of α-KG, partition ratio = turnover number −1
hOAT [11] = target: T1, hOAT; test: Denaturing intact protein mass spectrometry of hOAT inactivated by 6; type: binding
Method in brief: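 Intact hOAT fully inactivated by the test compound was analysed by denaturing intact-protein mass spectrometry, with untreated hOAT run alongside as a control. The added mass was read as the shift from the unmodified protein and compared with theoretical adduct masses.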

hOAT [12] = target: T1, hOAT; test: 48-hour time-dependent dialysis of inactivated hOAT; type: biochemical; conditions: 48-hour dialysis against buffer with excess PLP and α-KG
hOAT [13] = target: T1, hOAT; test: Stopped-flow transient-state spectrophotometry of hOAT reacting with 6; type: biochemical
Method in brief: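 Stopped-flow at 10 °C. hOAT (6.94 µM final) was mixed with the test compound (e.g. 1040 µM final; several concentrations). CCD absorbance at 250–800 nm over 0.0137–9843 s came from spliced, averaged short- and long-time datasets, deconvolved by SVD. The 420 nm traces were fitted to three exponentials, and first-phase kobs was fitted against concentration. Quinonoid accumulation assumed ε ~30 mM−1cm−1.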

[14] = test system: aspartate aminotransferase (Asp-AT); test: Inhibition of Asp-AT; type: biochemical; conditions: at concentrations up to 10 mM
[15] = test system: alanine aminotransferase (Ala-AT); test: Inhibition of Ala-AT; type: biochemical; conditions: at concentrations up to 10 mM
[16] = hOAT inactivation, mean and standard error

T2 sequence (P80147 29-500): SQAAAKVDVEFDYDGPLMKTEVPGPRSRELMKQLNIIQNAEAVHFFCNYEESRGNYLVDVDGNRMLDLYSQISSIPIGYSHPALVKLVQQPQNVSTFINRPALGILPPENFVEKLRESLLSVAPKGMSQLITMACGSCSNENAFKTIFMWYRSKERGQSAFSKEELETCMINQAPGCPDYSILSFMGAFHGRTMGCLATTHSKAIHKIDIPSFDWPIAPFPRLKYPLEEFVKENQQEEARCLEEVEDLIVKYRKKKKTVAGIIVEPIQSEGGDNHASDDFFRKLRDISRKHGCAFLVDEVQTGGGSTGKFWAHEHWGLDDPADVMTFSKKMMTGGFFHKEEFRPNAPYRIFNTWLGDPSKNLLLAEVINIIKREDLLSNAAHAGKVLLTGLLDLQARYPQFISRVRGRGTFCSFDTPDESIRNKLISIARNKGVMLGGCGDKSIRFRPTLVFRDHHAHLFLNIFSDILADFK

Which results are given for N[C@H]1C[C@@H](C(=O)O)CC1=C(C(F)(F)F)C(F)(F)F [Compound 1, (1S,3S)-3-amino-4-(hexafluoropropan-2-ylidenyl)cyclopentane-1-carboxylic acid]?
kinact/KI (hOAT [1]; hOAT inactivation efficiency): 16.7 ± 6.7 M⁻¹ s⁻¹; Ki (hOAT [1]; [16]): 0.09 ± 0.03 mM; kinact (hOAT [1]; [16]): 0.09 ± 0.01 min⁻¹; inhibition of Asp-AT [2]: no inhibition; Partition ratio (hOAT [3]): 12 ± 1^b; Fluoride ion release (hOAT [4]): 79 ± 2^b eq.; inhibition of Ala-AT [5]: no inhibition; Ki (GABA-AT [6]): 5.2 ± 0.6 mM; Ki (GABA-AT [7]; GABA-AT, weak reversible inhibition): 4.2 mM; inhibition of GABA-AT (in words) (GABA-AT [7]; preliminary screening): millimolar reversible inhibition; serum AFP levels [8]: remarkably decreased; tumor growth [8]: inhibited tumor growth

Which “improvement in inactivation efficiency (kinact/KI) against hOAT compared to 1” value (hOAT [9]; versus compound 1) does the source give for N[C@H]1C=C(C(=O)O)CCC1(F)F [Compound 2, (S)-3-amino-4,4-difluorocyclohex-1-enecarboxylic acid, reference compound] here?
The value was 23 fold.

What does the source list for N[C@H]1C[C@@H](C(=O)O)CC1(F)F [Compound 4, (1R,4S)-4-amino-3,3-difluorocyclopentanecarboxylic acid]?
Ki (hOAT [1]): 4 ± 1 mM; Ki (hOAT [9]; hOAT inactivation): 7.8 mM

With N[C@H]1C=C(C(=O)O)CC1(F)F [Compound 6, (S)-3-amino-4,4-difluorocyclopent-1-enecarboxylic acid] as the compound, how does the Ki (hOAT [1]) read?
Its Ki is 0.06 ± 0.03 mM.

What about the kinact/KI (hOAT [1]) of the same compound?
Its kinact/KI is 21.7 M⁻¹ s⁻¹.

What about the “improvement in inactivation efficiency (kinact/KI)” value (hOAT [1]; 6 versus 4, hOAT) of the same compound?
The value was 400 fold.

And the Partition ratio (hOAT [10])?
The Partition ratio was 34 and 34 ± 0.

And the “hOAT in apo-enzyme state” value (hOAT [11]; denaturing MS conditions at pH 2.5)?
Its value is “approximately 84%”.

And the hOAT covalently modified (hOAT [11]; denaturing MS, hOAT fully inactivated by 6, mass increase 370.07 Da)?
The hOAT covalently modified was ~ 16%.

And the “residual activity of hOAT after dialysis” value (hOAT [12])?
The value was “unchanged”.

And the “rate of quinonoid decay” value (hOAT [13])?
The value was 0.09 s⁻¹.

What about the “rate of second external aldimine formation (bimolecular)” value (hOAT [13]; 420 nm) of the same compound?
Its value is 6200 M⁻¹ s⁻¹.

And the “rate constant of final phase” value (hOAT [13]; external aldimine decay with increase at ~275 nm)?
The value was 0.007 s⁻¹.

What about the “rate of quinonoid species accumulation” value (hOAT [13]; ~560 nm) of the same compound?
The value was 0.4 s⁻¹.

And the “inhibition of Asp-AT” value [14]?
Its value is “did not show noticeable inhibition”.

And the “inhibition of Ala-AT” value [15]?
The value was “did not show noticeable inhibition”.

From PMC8367020 (Journal of the American Chemical Society, 2021)
